SENP8 block-1 = blocks human SENP8 cleavage of Nedd8 substrate. recombinant SENP8, Nedd8 substrate fluorescence. inhibition, % at 20 µM. hit rate 0.64% among 360,000. AID 602440; in the data active means inhibition mostly above about 40%, no sharp cut-off; inactive means mostly below about 27%
Platelet DG rel = modulates dense granule release in human platelets | inhibition, %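 (compounds screened at 7.5 µM in platelet-rich plasma)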 | hit rate 0.22% among 300,000 | human platelet-rich plasma, SFLLRN dense granule ATP release, luminescence;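 active means mean replicate score, as percent of positive control, at or above 50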
SENP7 block = blocks the human protease SENP7. AID 434973. inhibition, % at 5 µM. Q9BQF6. recombinant SENP7, Z-RLRGG-aminoluciferin luminescence, 40 min. hit rate 1.5% among 330,000;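 active means inhibition above about 50% at the single test dose, limit read from the data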;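 further: plate controls were DMSO with enzyme for no effect and no enzyme buffer wells for full effect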
SENP8 block-2 = SENP8 protease inhibition; hit rate 1.2% among 330,000; purified SENP8, Z-RLRGG-aminoluciferin cleavage, luminescence; inhibition, % at 10 µM; Q96LD8; in the data active means inhibition above about 50%
SENP1 inh = inhibitors of human SENP1 SUMO protease catalytic domain; recombinant SENP1 catalytic domain, CyPet-SUMO1-YPet FRET cleavage; inhibition, % at 10 µM; hit rate 0.21% among 360,000;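 active means inhibition at least 30% at 10 µM, raw YFP signal under a set limit, fluorescence ratio 0.5 to 1.5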;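 further: 0% = enzyme with DMSO and 100% = no enzyme wells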
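material = recombinant human SENP1 catalytic domain, His6-tagged | quantity = 20 pM enzyme | reagent = 25 nM SUMO1 FRET substrate | compound dosing = 10 µM single point, 0.5% DMSO | timing = 50 min enzyme reaction, room temperature, light-protected | detection = FRET, CFP and YFP emission | control set = no-enzyme low, enzyme-DMSO high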
SENP6 inh = SENP6 protease inhibition. hit rate 1.8% among 330,000. Recombinant SENP6 catalytic domain, aminoluciferin luminescence. inhibition, % at 10 µM;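 active means inhibition above about 50% at the single tested dose, limit read from the data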;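 further: plate controls were DMSO wells with enzyme for no effect and DMSO wells lacking enzyme for full effect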
Target sequence (Q9GZR1 628-1112 limits assumed): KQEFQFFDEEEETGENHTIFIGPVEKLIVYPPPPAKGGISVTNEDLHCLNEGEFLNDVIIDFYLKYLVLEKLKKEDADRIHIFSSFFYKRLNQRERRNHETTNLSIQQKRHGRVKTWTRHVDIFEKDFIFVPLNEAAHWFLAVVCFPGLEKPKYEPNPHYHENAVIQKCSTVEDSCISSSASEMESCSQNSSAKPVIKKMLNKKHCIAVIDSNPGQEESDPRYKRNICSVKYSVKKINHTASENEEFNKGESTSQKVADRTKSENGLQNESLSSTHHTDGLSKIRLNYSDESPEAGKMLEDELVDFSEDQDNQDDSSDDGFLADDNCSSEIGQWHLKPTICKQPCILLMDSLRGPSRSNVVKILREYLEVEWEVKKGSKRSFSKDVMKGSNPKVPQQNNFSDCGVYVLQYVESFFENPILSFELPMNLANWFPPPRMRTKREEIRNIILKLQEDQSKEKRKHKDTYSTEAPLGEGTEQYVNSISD
* = called active by the depositor. This is a sample that favours compounds with a hit; in the whole collection about 2.6% have one here.

Screening Cc1ccsc1C(=O)Nc1ccc(F)c([N+](=O)[O-])c1 returned SENP8 block-1 8.7, Platelet DG rel -1.2, SENP7 block 71.3*, SENP8 block-2 53.3*, SENP1 inh 3.3 and SENP6 inh 76.9*.
For O=[N+]([O-])c1cccc(-c2noc(-c3cccs3)n2)c1 the results were SENP8 block-1 16.6, Platelet DG rel -14.5, SENP7 block 75.2*, SENP8 block-2 33.9, SENP1 inh 2.0 and SENP6 inh 56.3*.
For O=C(NCc1ccco1)c1cccs1 the results were SENP8 block-1 14.6, Platelet DG rel 9.4, SENP7 block 4.4, SENP8 block-2 4.8, SENP1 inh 0.1 and SENP6 inh 2.8.
For Cc1noc(NS(=O)(=O)c2ccc(N/C=C\C(=O)c3cccs3)cc2)c1C the results were SENP8 block-1 -63.1, Platelet DG rel -3.5, SENP7 block -14.9, SENP8 block-2 -3.1, SENP1 inh -67.9 and SENP6 inh 15.6.
CCC(=O)Nc1cccc(NC(=S)NC(=O)c2cc3ccccc3o2)c1 was read as SENP8 block-1 14.6, Platelet DG rel 3.3, SENP7 block 76.0*, SENP8 block-2 -1.4, SENP1 inh 2.1 and SENP6 inh 9.6.
For O=C(NNc1ccc([N+](=O)[O-])cc1[N+](=O)[O-])C1C2CCCCC21 (stereo not drawn) the results were SENP8 block-1 11.8, Platelet DG rel -2.5, SENP7 block 4.2, SENP8 block-2 -1.0, SENP1 inh 3.2 and SENP6 inh -13.3.
`COc1ccc(CN(C)CC(=O)NCC(=O)Nc2c(C)cccc2C)cc1` gave SENP8 block-1 7.9, SENP7 block -2.0, SENP8 block-2 -2.2, SENP1 inh 0.4 and SENP6 inh -12.5.
Screening COc1cccc(N=Nc2c(=O)[nH]n3c(=O)c4c([nH]c23)CCC4)c1 returned SENP8 block-1 30.6, Platelet DG rel 13.5, SENP7 block 0.8, SENP8 block-2 -4.2, SENP1 inh 4.1 and SENP6 inh 5.3.
For CC(=O)NC(c1ccc(C)cc1)c1cc([N+](=O)[O-])c2cccnc2c1O (stereo not drawn) the results were SENP8 block-1 41.9*, Platelet DG rel -8.1, SENP7 block 7.8, SENP8 block-2 6.1, SENP1 inh -2.1 and SENP6 inh 16.9.
CC1=NN(c2nc(-c3ccc(C)cc3)cs2)C(=O)C1N=Nc1ccc2ccccc2c1 (stereo not drawn) was read as SENP8 block-1 54.7*, Platelet DG rel 2.7, SENP7 block 4.9, SENP8 block-2 -2.4, SENP1 inh 8.5 and SENP6 inh 11.5.
Screening COC(=O)C1=C(C(=O)OC)SC(=C2C(=S)C(C)(C)N(C(=O)CC(C)C)c3ccccc32)S1 returned SENP8 block-1 59.1*, Platelet DG rel 9.1, SENP7 block 17.4, SENP8 block-2 4.5, SENP1 inh 2.0 and SENP6 inh -7.7.
`Cc1cc(C(=O)OCC(=O)Nc2ccccc2Br)c(C)o1` gave SENP8 block-1 9.5, SENP7 block -10.3, SENP8 block-2 -20.8, SENP1 inh 3.8 and SENP6 inh -11.3.
`Cc1cccc(CSc2ccc(-c3ccco3)nn2)c1` gave SENP8 block-1 3.2, Platelet DG rel 6.4, SENP7 block -4.3, SENP8 block-2 11.4, SENP1 inh 0.4 and SENP6 inh 51.5*.
`O=C(OCc1ccccc1)N1CCCCC1c1c(Cl)cccc1Br` (stereo not drawn) gave SENP8 block-1 19.4 and SENP1 inh 0.7.
For CC(C)N(Cc1ccccc1)C(=O)CCS(=O)(=O)c1ccc2c(c1)oc(=O)n2C the results were SENP8 block-1 10.6, Platelet DG rel -2.9, SENP7 block 6.3, SENP8 block-2 5.5, SENP1 inh 0.7 and SENP6 inh 20.7.
For CN1CCN(S(=O)(=O)c2ccc(NS(=O)(=O)c3ccccc3)cc2)CC1 the results were SENP8 block-1 0.8, Platelet DG rel -0.9, SENP7 block -3.5, SENP8 block-2 -3.5, SENP1 inh 0.4 and SENP6 inh 7.6.
Cc1cc2nc(N3C(=O)CNC3=S)sc2cc1C was read as SENP8 block-1 -7.9, Platelet DG rel -2.0, SENP7 block 95.6*, SENP8 block-2 95.0*, SENP1 inh -31.3 and SENP6 inh 95.1*.
CCN1CCN(Cc2nc3c(c(=O)[nH]c(=O)n3C)n2Cc2ccccc2Cl)CC1 was read as SENP8 block-1 -6.2, Platelet DG rel 64.9*, SENP7 block -2.2, SENP8 block-2 -0.3, SENP1 inh -0.5 and SENP6 inh -10.5.

Screening results as filed in PubChem.
